Data reported in ChEMBL document CHEMBL5543163, “Druglike, 18F-labeled PET Tracers Targeting Fibroblast Activation Protein” (J Med Chem, 2024).
pIC50: −log10 of the molar value.

Columns and labels:
Prolyl endopeptidase FAP = target: T1, Prolyl endopeptidase FAP (Homo sapiens, UniProt Q12884); assay: Inhibition of FAP (unknown origin) using Z-Gly-Pro-7-amino-4-methylcoumarine as fluorogenic substrate preincubated for 15 mins followed by substrate addition and measured after 15 mins
T1 sequence (Q12884 whole entry): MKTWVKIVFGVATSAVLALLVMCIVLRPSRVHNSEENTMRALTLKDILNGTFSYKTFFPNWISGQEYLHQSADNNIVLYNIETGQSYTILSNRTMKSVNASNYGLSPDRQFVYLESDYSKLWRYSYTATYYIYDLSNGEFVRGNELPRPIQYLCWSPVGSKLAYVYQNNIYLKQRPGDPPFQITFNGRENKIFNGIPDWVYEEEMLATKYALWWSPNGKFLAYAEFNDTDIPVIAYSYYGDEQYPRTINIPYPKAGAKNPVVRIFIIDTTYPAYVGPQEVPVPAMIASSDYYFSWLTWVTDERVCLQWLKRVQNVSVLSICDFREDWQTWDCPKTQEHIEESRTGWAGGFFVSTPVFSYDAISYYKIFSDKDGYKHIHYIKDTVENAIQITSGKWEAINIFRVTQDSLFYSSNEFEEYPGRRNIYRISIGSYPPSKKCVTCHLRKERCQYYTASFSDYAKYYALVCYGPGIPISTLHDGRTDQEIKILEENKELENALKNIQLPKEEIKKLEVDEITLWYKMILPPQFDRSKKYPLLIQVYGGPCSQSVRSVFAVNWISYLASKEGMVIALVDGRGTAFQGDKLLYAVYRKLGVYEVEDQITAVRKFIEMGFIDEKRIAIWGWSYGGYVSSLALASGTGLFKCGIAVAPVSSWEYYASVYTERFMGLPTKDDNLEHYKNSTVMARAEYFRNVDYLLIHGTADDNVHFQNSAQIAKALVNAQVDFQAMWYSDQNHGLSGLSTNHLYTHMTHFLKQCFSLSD

Dipeptidyl peptidase 4 = Dipeptidyl peptidase 4 (Homo sapiens, UniProt P27487); assay: Inhibition of DPP4 (unknown origin) using Ala-Pro-paranitroanilide as chromogenic substrate preincubated for 15 mins followed by substrate addition and measured after 15 mins
Dipeptidyl peptidase 8 = Dipeptidyl peptidase 8 (Homo sapiens, UniProt Q6V1X1); assay: Inhibition of DPP8 (unknown origin) using Ala-Pro-paranitroanilide as chromogenic substrate preincubated for 15 mins followed by substrate addition and measured after 15 mins
Dipeptidyl peptidase 9 = Dipeptidyl peptidase 9 (Homo sapiens, UniProt Q86TI2); assay: Inhibition of DPP9 (unknown origin) using Ala-Pro-paranitroanilide as chromogenic substrate preincubated for 15 mins followed by substrate addition and measured after 15 mins
Dipeptidyl peptidase 2 = Dipeptidyl peptidase 2 (Homo sapiens, UniProt Q9UHL4); assay: Inhibition of DPP2 (unknown origin) using Lys-Ala-pNA as substrate preincubated for 15 mins followed by substrate addition and measured after 15 mins
Prolyl endopeptidase = target: T2, Prolyl endopeptidase (Homo sapiens, UniProt P48147); assay: Inhibition of PREP (unknown origin) using N-succinyl-Gly-Pro-AMC as substrate preincubated for 15 mins followed by substrate addition and measured after 15 mins
T2 sequence (P48147 whole entry): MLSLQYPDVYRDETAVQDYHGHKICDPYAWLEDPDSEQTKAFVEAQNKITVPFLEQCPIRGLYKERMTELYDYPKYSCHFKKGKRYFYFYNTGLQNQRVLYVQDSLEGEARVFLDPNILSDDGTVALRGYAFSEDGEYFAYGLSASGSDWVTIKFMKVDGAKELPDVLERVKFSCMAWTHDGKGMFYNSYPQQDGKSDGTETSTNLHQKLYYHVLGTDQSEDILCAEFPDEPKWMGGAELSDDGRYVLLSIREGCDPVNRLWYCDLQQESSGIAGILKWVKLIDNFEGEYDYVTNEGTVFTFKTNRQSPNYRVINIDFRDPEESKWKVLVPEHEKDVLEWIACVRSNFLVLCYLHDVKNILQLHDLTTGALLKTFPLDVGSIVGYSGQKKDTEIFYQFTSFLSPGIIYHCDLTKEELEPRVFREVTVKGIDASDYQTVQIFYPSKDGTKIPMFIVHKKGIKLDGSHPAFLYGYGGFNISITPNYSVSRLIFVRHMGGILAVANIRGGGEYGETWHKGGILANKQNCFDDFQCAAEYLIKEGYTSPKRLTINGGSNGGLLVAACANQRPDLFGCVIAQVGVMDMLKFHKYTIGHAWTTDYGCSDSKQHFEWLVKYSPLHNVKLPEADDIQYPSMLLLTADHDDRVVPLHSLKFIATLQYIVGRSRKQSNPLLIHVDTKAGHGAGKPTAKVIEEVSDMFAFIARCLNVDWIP

[1] = Octanol/water partition coefficient, logD of compound at 74 kBq incubated for 2 mins by gamma counter method; type: physicochemical
In short: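 Octanol and PBS phases were mixed and vortexed for 2 min, then centrifuged at 3,000 rpm for 10 min. Aliquots of 0.5 mL from each phase were γ-counted and corrected for mass and density. LogD was taken as log10 of the octanol/PBS radioactivity ratio.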

[2] = Stability in PBS assessed as compound remaining at 185 kBq measured upto 60 mins by radio-HPLC analysis; type: physicochemical; conditions: read-out: Stability
In short: (§1)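 Radiotracer was incubated at 37 °C for up to 60 min in PBS (0.01 M, pH 7.4) or in mouse plasma. Samples were deproteinized with an equal volume of cold ACN and centrifuged. The supernatant was analyzed by radio-HPLC with 30 s fractions γ-counted to give the intact fraction. Triplicates.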

[3] = Stability in CD1 mouse plasma assessed as compound remaining at 185 kBq measured upto 60 mins by radio-HPLC analysis; type: ADME, cell-free; conditions: read-out: Stability; in short: as §1
[4] = Stability in PBS assessed as drug degradation at 185 kBq measured upto 60 mins by radio-HPLC analysis; type: physicochemical; conditions: buffer, 1 h; in short: as §1
[5] = Stability in CD1 mouse plasma assessed as drug degradation at 185 kBq measured upto 60 mins by radio-HPLC analysis; type: ADME, cell-free; conditions: 1 h; in short: as §1
[6] = Stability in female nude mouse harboring null mutation of CD1 antigen complex assessed as drug degradation at 5.1 to 7.4 MBq, iv measured at 60 mins by radio-HPLC analysis; type: ADME, organism-based; conditions: 1 h, dose 5.1-7.4 MBq
In short: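 Female CD1 nude mice received 5.1–7.4 MBq i.v. EDTA blood collected at 15, 30 and 60 min p.i. (n=3 per time point) was centrifuged to plasma, deproteinized with cold ACN and centrifuged. The supernatant was analyzed by radio-HPLC with 30 s fractions γ-counted to give the percent intact tracer.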

[7] = Drug uptake in blood of female nude mouse harboring null mutation of CD1 antigen complex at 5.1 to 7.4 MBq, iv measured after 15 to 60 mins by gamma counter analysis; type: ADME, organism-based; conditions: in vivo, dose lower 5.1 MBq, time lower 15 min, dose upper 7.4 MBq, time upper 60 min
In short: (§2)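 Female CD1 nude mice, 6–8 weeks old (20–25 g), received the radiotracer through the lateral tail vein. At 15, 30 and 60 min p.i. (n = 3 per time point) blood was drawn by cardiac puncture and the animals were euthanized. Organs were excised, weighed and γ-counted. Uptake is expressed as %ID/g.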

[8] = Drug uptake in liver of female nude mouse harboring null mutation of CD1 antigen complex at 5.1 to 7.4 MBq, iv measured after 15 to 60 mins by gamma counter analysis; type: ADME, organism-based; conditions: in vivo, dose lower 5.1 MBq, time lower 15 min, dose upper 7.4 MBq, time upper 60 min; in short: as §2
[9] = Drug uptake in intestine of female nude mouse harboring null mutation of CD1 antigen complex at 5.1 to 7.4 MBq, iv measured after 15 to 60 mins by gamma counter analysis; type: ADME, organism-based; conditions: in vivo, dose lower 5.1 MBq, time lower 15 min, dose upper 7.4 MBq, time upper 60 min; in short: as §2
[10] = Drug uptake in kidney of female nude mouse harboring null mutation of CD1 antigen complex assessed as increase in renal excretion at 5.1 to 7.4 MBq, iv measured after 15 to 60 mins by gamma counter analysis; type: ADME, organism-based; conditions: in vivo, dose lower 5.1 MBq, time lower 15 min, dose upper 7.4 MBq, time upper 60 min; in short: as §2
[11] = Drug uptake in urinary bladder of female nude mouse harboring null mutation of CD1 antigen complex assessed as increase in renal excretion at 5.1 to 7.4 MBq, iv measured after 15 to 60 mins by gamma counter analysis; type: ADME, organism-based; conditions: in vivo, dose lower 5.1 MBq, time lower 15 min, dose upper 7.4 MBq, time upper 60 min; in short: as §2
[12] = Drug uptake in tumor of female nude mouse harboring null mutation of CD1 antigen complex xenografted with human U-87 MG cells at 5 to 7.4 MBq, iv measured at 60 mins by PET/CT analysis; type: ADME, organism-based, Neoplasm; conditions: in vivo, 1 h, dose 5-7.4 MBq
In short: (§3)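 U-87MG xenografts (5×10^6 cells, subcutaneous flank) were grown in female CD1 nude mice to about 200 mm3. Dynamic whole-body PET over 60 min p.i. was followed by CT. Images were reconstructed with OSEM 3D and expressed as %ID/mL to give time-activity curves. For blocking, the FAP inhibitor (5 mg/kg) was given via the tail vein 30 min before the tracer; n=4.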

[13] = Drug uptake in tumor of female nude mouse harboring null mutation of CD1 antigen complex xenografted with human U-87 MG cells at 5 to 7.4 MBq, iv pretreated with (S)-N-(2-(2-cyano-4,4-difluoropyrrolidin-1-yl)-2-oxoethyl)quinoline-4-carboxamide for 30 mins followed by radioligand addition and measured measured after 60 mins by PET/CT analysis; type: ADME, organism-based, Neoplasm; conditions: in vivo, 1 h, dose 5-7.4 MBq; in short: as §3
[14] = Drug uptake in skull of female nude mouse harboring null mutation of CD1 antigen complex xenografted with human U-87 MG cells at 5 to 7.4 MBq, iv measured after 60 mins by gamma counter analysis; type: ADME, organism-based; conditions: in vivo, 1 h, dose 5-7.4 MBq
[15] = Ratio of drug level in tumor to muscle of female nude mouse harboring null mutation of CD1 antigen complex xenografted with human U-87 MG cells at 5 to 7.4 MBq, iv measured at 60 mins postinjection by gamma counter analysis; type: ADME, organism-based; conditions: in vivo, 1 h, dose 5-7.4 MBq
In short: (§4)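 Subcutaneous U-87MG xenografts (5×10^6 cells in DPBS, hind flank) were grown in female CD1 nude mice to about 200 mm3. After tail-vein radiotracer injection and a 60 min dynamic PET scan, tissues were harvested at 60 min p.i. and γ-counted (%ID/g). Tumor-to-tissue ratios are means ± SD of individual ratios, n=4 per tracer.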

[16] = Ratio of drug level in tumor to blood of female nude mouse harboring null mutation of CD1 antigen complex xenografted with human U-87 MG cells at 5 to 7.4 MBq, iv measured at 60 mins postinjection by gamma counter analysis; type: ADME, organism-based; conditions: tumour, 1 h, dose 5-7.4 MBq; in short: as §4
[17] = Ratio of drug level in tumor to small intestine of female nude mouse harboring null mutation of CD1 antigen complex xenografted with human U-87 MG cells at 5 to 7.4 MBq, iv measured at 60 mins postinjection by gamma counter analysis; type: ADME, organism-based; conditions: in vivo, 1 h, dose 5-7.4 MBq; in short: as §4
[18] = Ratio of drug level in tumor to liver of female nude mouse harboring null mutation of CD1 antigen complex xenografted with human U-87 MG cells at 5 to 7.4 MBq, iv measured at 60 mins postinjection by gamma counter analysis; type: ADME, organism-based; conditions: in vivo, 1 h, dose 5-7.4 MBq; in short: as §4
[19] = Drug uptake in tumor of female nude mouse harboring null mutation of CD1 antigen complex xenografted with human U-87 MG cells with increased FAP positive tumor area at 5 to 7.4 MBq, iv measured after 60 mins by immunohistochemistry analysis; type: ADME, organism-based, Neoplasm; conditions: in vivo, 1 h, dose 5-7.4 MBq
[20] = Drug uptake in tumor of female nude mouse harboring null mutation of CD1 antigen complex xenografted with human HT-29 cells with decreased FAP positive tumor area at 5 to 7.4 MBq, iv measured after 60 mins by immunohistochemistry analysis; type: ADME, organism-based, Neoplasm; conditions: in vivo, 1 h, dose 5-7.4 MBq
[21] = Drug uptake in bone structures of female nude mouse harboring null mutation of CD1 antigen complex xenografted with human U-87 MG cells at 5 to 7.4 MBq, iv measured after 60 mins by gamma counter analysis; type: ADME, organism-based, Bone element; conditions: in vivo, 1 h, dose 5-7.4 MBq

Chain of Dipeptidyl peptidase 8 (Q6V1X1 whole entry): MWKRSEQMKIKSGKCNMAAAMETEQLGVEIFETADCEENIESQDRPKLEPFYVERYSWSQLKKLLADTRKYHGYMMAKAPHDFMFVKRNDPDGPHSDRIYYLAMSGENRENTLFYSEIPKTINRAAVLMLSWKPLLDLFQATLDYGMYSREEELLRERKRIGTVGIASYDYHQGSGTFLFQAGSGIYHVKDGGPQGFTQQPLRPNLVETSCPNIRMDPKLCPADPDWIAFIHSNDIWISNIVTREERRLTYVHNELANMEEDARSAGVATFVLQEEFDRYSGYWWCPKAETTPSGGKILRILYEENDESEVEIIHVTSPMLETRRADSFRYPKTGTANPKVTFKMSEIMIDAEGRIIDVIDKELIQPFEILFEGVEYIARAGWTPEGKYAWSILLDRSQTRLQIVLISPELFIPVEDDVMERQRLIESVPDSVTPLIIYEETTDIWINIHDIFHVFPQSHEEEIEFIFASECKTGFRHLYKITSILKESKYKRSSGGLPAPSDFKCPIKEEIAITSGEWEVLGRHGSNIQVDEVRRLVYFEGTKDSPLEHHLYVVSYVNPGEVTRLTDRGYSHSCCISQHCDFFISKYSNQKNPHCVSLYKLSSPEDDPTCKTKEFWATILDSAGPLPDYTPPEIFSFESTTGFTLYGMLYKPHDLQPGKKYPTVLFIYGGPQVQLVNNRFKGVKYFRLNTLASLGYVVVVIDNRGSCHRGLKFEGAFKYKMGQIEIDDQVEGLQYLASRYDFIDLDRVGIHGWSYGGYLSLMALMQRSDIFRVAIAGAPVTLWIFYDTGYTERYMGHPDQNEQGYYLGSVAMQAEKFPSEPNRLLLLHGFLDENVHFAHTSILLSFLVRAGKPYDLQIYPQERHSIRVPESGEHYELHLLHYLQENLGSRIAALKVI
Chain of Dipeptidyl peptidase 9 (Q86TI2 whole entry): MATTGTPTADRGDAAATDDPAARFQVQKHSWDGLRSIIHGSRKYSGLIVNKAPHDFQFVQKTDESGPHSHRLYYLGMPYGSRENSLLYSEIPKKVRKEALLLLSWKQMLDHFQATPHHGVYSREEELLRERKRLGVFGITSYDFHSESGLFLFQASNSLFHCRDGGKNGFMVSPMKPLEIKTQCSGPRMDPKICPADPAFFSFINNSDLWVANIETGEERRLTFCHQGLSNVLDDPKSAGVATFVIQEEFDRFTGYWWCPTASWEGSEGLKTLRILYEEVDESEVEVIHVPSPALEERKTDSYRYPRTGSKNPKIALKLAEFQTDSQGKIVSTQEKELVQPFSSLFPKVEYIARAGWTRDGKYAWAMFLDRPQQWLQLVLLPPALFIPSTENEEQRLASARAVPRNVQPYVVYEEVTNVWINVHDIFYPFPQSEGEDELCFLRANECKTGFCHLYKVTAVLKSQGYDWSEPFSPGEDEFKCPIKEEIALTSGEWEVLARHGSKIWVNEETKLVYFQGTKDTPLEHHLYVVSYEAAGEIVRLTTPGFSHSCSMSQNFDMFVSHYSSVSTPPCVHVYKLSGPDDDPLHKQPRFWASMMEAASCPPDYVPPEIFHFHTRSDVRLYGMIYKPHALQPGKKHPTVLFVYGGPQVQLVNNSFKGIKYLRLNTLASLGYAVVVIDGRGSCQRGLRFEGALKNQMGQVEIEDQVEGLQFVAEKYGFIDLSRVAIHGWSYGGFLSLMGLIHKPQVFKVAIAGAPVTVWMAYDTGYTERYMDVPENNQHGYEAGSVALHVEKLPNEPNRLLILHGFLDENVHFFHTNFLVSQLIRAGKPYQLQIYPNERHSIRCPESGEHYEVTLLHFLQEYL
Chain of Dipeptidyl peptidase 4 (P27487 whole entry): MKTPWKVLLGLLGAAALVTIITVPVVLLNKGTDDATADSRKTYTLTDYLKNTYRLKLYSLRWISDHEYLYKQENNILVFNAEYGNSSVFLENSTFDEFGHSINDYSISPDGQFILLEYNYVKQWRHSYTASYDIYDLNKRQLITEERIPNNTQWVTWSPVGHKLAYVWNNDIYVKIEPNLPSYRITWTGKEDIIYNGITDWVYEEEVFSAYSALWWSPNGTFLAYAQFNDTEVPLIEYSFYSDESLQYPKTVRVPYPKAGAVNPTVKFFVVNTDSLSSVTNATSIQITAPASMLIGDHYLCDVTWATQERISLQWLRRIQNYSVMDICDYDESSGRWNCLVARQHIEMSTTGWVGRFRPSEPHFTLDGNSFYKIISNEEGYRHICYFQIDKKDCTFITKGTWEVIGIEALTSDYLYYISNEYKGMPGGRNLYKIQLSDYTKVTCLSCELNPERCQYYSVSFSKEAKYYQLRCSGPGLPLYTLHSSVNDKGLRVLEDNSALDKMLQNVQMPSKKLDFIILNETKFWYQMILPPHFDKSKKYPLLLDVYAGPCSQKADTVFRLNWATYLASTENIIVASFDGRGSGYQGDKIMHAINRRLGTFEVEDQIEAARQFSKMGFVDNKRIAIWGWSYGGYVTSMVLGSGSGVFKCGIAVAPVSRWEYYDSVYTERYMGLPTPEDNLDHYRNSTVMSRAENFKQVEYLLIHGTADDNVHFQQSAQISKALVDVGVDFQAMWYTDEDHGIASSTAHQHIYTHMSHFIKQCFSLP

N#C[C@@H]1CC(F)(F)CN1C(=O)CNC(=O)c1ccnc2ccc(OCC(O)CF)cc12 (some centres undefined)
pIC50 (Prolyl endopeptidase FAP): 8.36
pIC50 (Dipeptidyl peptidase 4): < 5.00
pIC50 (Dipeptidyl peptidase 8): < 5.00
pIC50 (Dipeptidyl peptidase 9): < 5.00
pIC50 (Dipeptidyl peptidase 2): < 5.00
pIC50 (Prolyl endopeptidase): < 5.00

N#C[C@@H]1CC(F)(F)CN1C(=O)CNC(=O)c1ccnc2ccc(OCC(O)C(O)C[18F])cc12 (some centres undefined)
logD at 2 min [1]: -0.27
remaining at 1 h, 185 kBq [2]: > 70%
remaining at 1 h, 185 kBq [3]: > 70%
Stability [4]: Stable
Stability [5]: Stable
Stability [6]: Unstable
Drug uptake [7]: 0.13 % ID/g
Drug uptake [8]: Active
Drug uptake [9]: Active
Drug uptake [10]: Active
Drug uptake [11]: Active
Drug uptake [12]: < 3 %ID/ml
Drug uptake [13]: Not Active
Drug uptake [14]: Active
Ratio [15]: 5.26
Ratio [16]: 6.56
Ratio [17]: 0.12
Ratio [18]: 1.67
Drug uptake [19]: Active
Drug uptake [20]: Not Active
Drug uptake [21]: Active

COC(CF)COc1ccc2nccc(C(=O)NCC(=O)N3CC(F)(F)C[C@H]3C#N)c2c1 (some centres undefined)
pIC50 (Prolyl endopeptidase FAP): 8.85
pIC50 (Dipeptidyl peptidase 4): < 5.00
pIC50 (Dipeptidyl peptidase 8): 5.24
pIC50 (Dipeptidyl peptidase 9): 5.80
pIC50 (Dipeptidyl peptidase 2): < 5.00
pIC50 (Prolyl endopeptidase): < 5.00

N#C[C@@H]1CC(F)(F)CN1C(=O)CNC(=O)c1ccnc2ccc(OC[C@H](O)[C@@H](O)CF)cc12
pIC50 (Prolyl endopeptidase FAP): 8.75
pIC50 (Dipeptidyl peptidase 4): < 5.00
pIC50 (Dipeptidyl peptidase 8): < 5.00
pIC50 (Dipeptidyl peptidase 9): < 5.00
pIC50 (Dipeptidyl peptidase 2): < 5.00
pIC50 (Prolyl endopeptidase): < 5.00
